Values belong to the molecule of their own block, whether it stands above or below them.
Key:
wild-type (WT) hSTING = wild-type (WT) hSTING (Homo sapiens, UniProt Q86WV6, H232R); assay: ITC binding of DMXAA to STING CTD; conditions: 25°C
[1] = target: hSTING^group1 (aa 140-379) (Homo sapiens, UniProt Q86WV6, E174G/H185L/H232R/L189M/Q196R/R191S/T181M/V194G/Y182F/Y186H); assay: ITC binding of DMXAA to STING CTD; conditions: 25°C
hSTING^group3 = hSTING^group3 (Homo sapiens, UniProt Q86WV6, A300E/A302V/D297E/H232R/Q276K/Q306R/S275A/Y274D); assay: ITC binding of DMXAA to STING CTD; conditions: 25°C
Sequence of hSTING^group3 (Q86WV6 140-379 H232R/Y274D/S275A/Q276K/D297E/A300E/A302V/Q306R): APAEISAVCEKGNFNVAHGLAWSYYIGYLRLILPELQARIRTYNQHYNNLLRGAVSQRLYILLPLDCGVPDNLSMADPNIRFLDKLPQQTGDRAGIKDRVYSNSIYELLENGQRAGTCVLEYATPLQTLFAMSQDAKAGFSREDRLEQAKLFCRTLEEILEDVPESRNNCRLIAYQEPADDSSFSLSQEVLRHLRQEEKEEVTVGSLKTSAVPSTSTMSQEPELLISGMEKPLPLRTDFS

hSTING^group4 = hSTING^group4 (Homo sapiens, UniProt Q86WV6, A350V/E362R/E369D/F378L/G344N/H232R/K347M/K370Q/L346P/M357L/S345A/S353P/S379I/T354P/T356V/V343M/V351A); assay: ITC binding of DMXAA to STING CTD; conditions: 25°C
Sequence of hSTING^group4 (Q86WV6 140-379 with the stated changes): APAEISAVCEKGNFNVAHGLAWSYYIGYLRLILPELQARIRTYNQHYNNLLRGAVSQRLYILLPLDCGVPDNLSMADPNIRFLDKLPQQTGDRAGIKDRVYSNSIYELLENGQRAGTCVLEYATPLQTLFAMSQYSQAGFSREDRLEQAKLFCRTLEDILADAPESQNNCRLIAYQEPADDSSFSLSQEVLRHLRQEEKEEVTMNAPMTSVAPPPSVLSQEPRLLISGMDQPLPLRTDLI

hSTING^group2 = hSTING^group2 (Homo sapiens, UniProt Q86WV6, D237N/G230I/H232R/I244V/K224M/L222R/T229N); assay: IFN-β luciferase reporter assay in transfected 293T cells; assay type: cell-based; conditions: 0.18 mM DMXAA (50 μg/ml), 12 hr
Sequence of hSTING^group2 (Q86WV6 whole entry L222R/K224M/T229N/G230I/H232R/D237N/I244V): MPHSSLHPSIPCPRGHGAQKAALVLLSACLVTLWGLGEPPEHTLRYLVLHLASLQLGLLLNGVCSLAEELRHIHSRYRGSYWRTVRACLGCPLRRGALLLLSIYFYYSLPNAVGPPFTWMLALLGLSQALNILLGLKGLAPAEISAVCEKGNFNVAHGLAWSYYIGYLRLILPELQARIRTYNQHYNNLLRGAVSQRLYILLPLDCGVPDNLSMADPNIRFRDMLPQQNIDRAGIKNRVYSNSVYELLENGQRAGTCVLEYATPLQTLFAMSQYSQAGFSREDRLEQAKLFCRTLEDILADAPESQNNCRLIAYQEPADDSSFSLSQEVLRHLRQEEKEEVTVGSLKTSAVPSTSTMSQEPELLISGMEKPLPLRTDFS

hSTING^group134 = hSTING^group134 (Homo sapiens, UniProt Q86WV6, A300E/A302V/A350V/D297E/E174G/E362R/E369D/F378L/G344N/H185L/H232R/K347M/K370Q/L189M/L346P/M357L/Q196R/Q276K/Q306R/R191S/S275A/S345A/S353P/S379I/T181M/T354P/T356V/V194G/V343M/V351A/Y182F/Y186H/Y274D); assay: IFN-β luciferase reporter assay in transfected 293T cells; assay type: cell-based; conditions: 0.18 mM DMXAA (50 μg/ml), 12 hr, versus hSTING^group1234
Sequence of hSTING^group134 (Q86WV6 1-379 with the stated changes): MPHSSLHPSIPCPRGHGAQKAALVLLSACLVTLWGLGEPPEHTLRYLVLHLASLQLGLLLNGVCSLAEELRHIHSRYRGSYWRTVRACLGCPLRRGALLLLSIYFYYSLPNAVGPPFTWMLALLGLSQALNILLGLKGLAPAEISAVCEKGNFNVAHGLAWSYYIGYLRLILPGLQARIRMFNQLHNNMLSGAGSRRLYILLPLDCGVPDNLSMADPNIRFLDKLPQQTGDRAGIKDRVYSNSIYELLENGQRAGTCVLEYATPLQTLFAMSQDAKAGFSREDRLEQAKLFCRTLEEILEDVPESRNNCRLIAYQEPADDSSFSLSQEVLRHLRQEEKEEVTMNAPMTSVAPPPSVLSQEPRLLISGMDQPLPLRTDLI
Method in brief: (§1)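 HEK293T cells were reverse-transfected with full-length STING plasmids, expressed at moderate levels, plus IFN-β reporter constructs. […] Luciferase was read 12 hr later. Gaussia luciferase was normalized to constitutive firefly luciferase. Values are means of triplicates + SEM, representative of three independent experiments.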

hSTING Q266I = hSTING Q266I (Homo sapiens, UniProt Q86WV6, H232R/Q266I); assay: as above; assay type: cell-based; conditions: 0.18 mM DMXAA, 12 hr
Sequence of hSTING Q266I (Q86WV6 whole entry H232R/Q266I): as the sequence (Q86WV6 whole entry L222R/K224M/T229N/G230I/H232R/D237N/I244V) above, with R222L, M224K, N229T, I230G, N237D, V244I, Q266I counted along it
Method in brief: as §1

hSTING Q266L = hSTING Q266L (Homo sapiens, UniProt Q86WV6, H232R/Q266L); assay: as above; assay type: cell-based; conditions: 0.18 mM DMXAA, 12 hr
Sequence of hSTING Q266L (Q86WV6 whole entry H232R/Q266L): as the sequence (Q86WV6 whole entry L222R/K224M/T229N/G230I/H232R/D237N/I244V) above, with R222L, M224K, N229T, I230G, N237D, V244I, Q266L counted along it
Method in brief: as §1

hSTING G166S = hSTING G166S (Homo sapiens, UniProt Q86WV6, G166S/H232R); assay: as above; assay type: cell-based; conditions: 0.18 mM DMXAA, 12 hr
Sequence of hSTING G166S (Q86WV6 whole entry G166S/H232R): as the sequence (Q86WV6 whole entry L222R/K224M/T229N/G230I/H232R/D237N/I244V) above, with G166S, R222L, M224K, N229T, I230G, N237D, V244I counted along it
Method in brief: as §1

hSTING I235L = hSTING I235L (Homo sapiens, UniProt Q86WV6, H232R/I235L); assay: as above; assay type: cell-based; conditions: 0.18 mM DMXAA, 12 hr
Sequence of hSTING I235L (Q86WV6 whole entry H232R/I235L): as the sequence (Q86WV6 whole entry L222R/K224M/T229N/G230I/H232R/D237N/I244V) above, with R222L, M224K, N229T, I230G, I235L, N237D, V244I counted along it
Method in brief: as §1

hSTING Q266V = hSTING Q266V (Homo sapiens, UniProt Q86WV6, H232R/Q266V); assay: as above; assay type: cell-based; conditions: 0.18 mM DMXAA, 12 hr
Sequence of hSTING Q266V (Q86WV6 whole entry H232R/Q266V): as the sequence (Q86WV6 whole entry L222R/K224M/T229N/G230I/H232R/D237N/I244V) above, with R222L, M224K, N229T, I230G, N237D, V244I, Q266V counted along it
Method in brief: as §1

WT hSTING = WT hSTING (Homo sapiens, UniProt Q86WV6, H232R); assay: Cytokine/chemokine induction in STING^Gt/Gt BMDCs reconstituted with hSTING; assay type: cell-based; conditions: 50 µg/ml DMXAA, 3 hr, real-time PCR
Sequence of WT hSTING (Q86WV6 whole entry H232R): as the sequence (Q86WV6 whole entry L222R/K224M/T229N/G230I/H232R/D237N/I244V) above, with R222L, M224K, N229T, I230G, N237D, V244I counted along it
Method in brief: (§2)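 STING-deficient BMDCs were derived from STINGGt/Gt mouse bone marrow cultured with GM-CSF for 10 days and plated at 1 × 10^6 cells/well. They were infected with retroviruses expressing hSTING variants, and hSTING levels were checked by western blot. […] IFNB1, CXCL10, CCL5 and IL-6 mRNA were measured by real-time PCR. Data are means ± SEM (n = 3) from one of two experiments.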

hSTING^G230I = hSTING^G230I (Homo sapiens, UniProt Q86WV6, G230I/H232R); assay: as above; assay type: cell-based; conditions: 50 µg/ml DMXAA, 3 hr, real-time PCR
Sequence of hSTING^G230I (Q86WV6 whole entry G230I/H232R): as the sequence (Q86WV6 whole entry L222R/K224M/T229N/G230I/H232R/D237N/I244V) above, with R222L, M224K, N229T, N237D, V244I counted along it
Method in brief: as §2

hSTING^S162A/Q266I = hSTING^S162A/Q266I (Homo sapiens, UniProt Q86WV6, H232R/Q266I/S162A); assay: as above; assay type: cell-based; conditions: 50 µg/ml DMXAA, 3 hr, real-time PCR
Sequence of hSTING^S162A/Q266I (Q86WV6 whole entry S162A/H232R/Q266I): as the sequence (Q86WV6 whole entry L222R/K224M/T229N/G230I/H232R/D237N/I244V) above, with S162A, R222L, M224K, N229T, I230G, N237D, V244I, Q266I counted along it
Method in brief: as §2

hSTING^S162A/G230I/Q266I = hSTING^S162A/G230I/Q266I (Homo sapiens, UniProt Q86WV6, G230I/H232R/Q266I/S162A); assay: as above; assay type: cell-based; conditions: 50 µg/ml DMXAA
Sequence of hSTING^S162A/G230I/Q266I (Q86WV6 whole entry S162A/G230I/H232R/Q266I): as the sequence (Q86WV6 whole entry L222R/K224M/T229N/G230I/H232R/D237N/I244V) above, with S162A, R222L, M224K, N229T, N237D, V244I, Q266I counted along it
Method in brief: as §2

hSTING^S162A = hSTING^S162A (Homo sapiens, UniProt Q86WV6, H232R/S162A); assay: as above; assay type: cell-based; conditions: 50 µg/ml DMXAA, 3 hr, real-time PCR
Sequence of hSTING^S162A (Q86WV6 whole entry S162A/H232R): as the sequence (Q86WV6 whole entry L222R/K224M/T229N/G230I/H232R/D237N/I244V) above, with S162A, R222L, M224K, N229T, I230G, N237D, V244I counted along it
Method in brief: as §2

[2] = tested on: all hSTING alleles with S162A/Q266I double substitution; assay: IFN-β luciferase reporter assay in transfected 293T cells; assay type: cell-based, human; conditions: 0.18 mM DMXAA, alleles R232, HAQ, H232, AQ, Q293
Method in brief: as §1

[3] = tested on: non-small-cell lung cancer; conditions: in combination with paclitaxel and carboplatin; ref Lara et al., 2011; cited from earlier work
[4] = ref Tijono et al., 2013; cited from earlier work

Sequence of hSTING^group1 (aa 140-379) (Q86WV6 140-379 E174G/T181M/Y182F/H185L/Y186H/L189M/R191S/V194G/Q196R/H232R): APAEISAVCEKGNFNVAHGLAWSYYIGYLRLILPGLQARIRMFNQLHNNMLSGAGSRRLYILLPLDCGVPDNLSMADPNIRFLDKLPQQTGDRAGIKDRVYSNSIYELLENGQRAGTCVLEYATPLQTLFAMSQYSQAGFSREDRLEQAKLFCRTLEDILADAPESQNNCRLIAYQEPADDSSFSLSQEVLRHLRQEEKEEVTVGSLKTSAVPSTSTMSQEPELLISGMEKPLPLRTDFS
Sequence of wild-type (WT) hSTING (Q86WV6 140-379 H232R): as the sequence (Q86WV6 140-379 H232R/Y274D/S275A/Q276K/D297E/A300E/A302V/Q306R) above, with D135Y, A136S, K137Q, E158D, E161A, V163A, R167Q counted along it

binding to DMXAA (wild-type (WT) hSTING): no detectable binding | binding to DMXAA [1]: no detectable binding | binding to DMXAA (hSTING^group3): no detectable binding | binding to DMXAA (hSTING^group4): no detectable binding | IFN-β reporter response (hSTING^group2): showed responsiveness to DMXAA | IFN-β reporter response (hSTING^group134): strongly diminished DMXAA activation | IFN-β induction (hSTING Q266I): conferred DMXAA sensitivity | IFN-β induction (hSTING Q266L): less pronounced gain | IFN-β induction (hSTING G166S): showed no effects | IFN-β induction (hSTING I235L): showed no effects | IFN-β induction (hSTING Q266V): showed no effects | IFN-β mRNA upregulation (WT hSTING): did not induce the upregulation | increase in IFN-β mRNA levels (hSTING^G230I): 2.6 fold | increase in IFN-β mRNA levels (hSTING^S162A/Q266I): 3.1 fold | increase in IFN-β mRNA levels (hSTING^S162A/G230I/Q266I; 3 hr, real-time PCR): 4.2 fold | CXCL10 production (supernatant, ELISA) (hSTING^S162A/G230I/Q266I; 18 hr): highest level of CXCL10 production | increase in IFN-β mRNA levels (hSTING^S162A): 2.2 fold
Compound: Cc1ccc2c(=O)c3cccc(CC(=O)O)c3oc2c1C [DMXAA, 5,6-dimethylxanthenone-4-acetic acid]
upregulation of CXCL10, CCL5, and IL-6 mRNAs (hSTING^S162A/G230I/Q266I; 3 hr, real-time PCR): strongest induction among the four mutants | DMXAA responsiveness (IFN-β reporter) [2]: able to induce DMXAA responsiveness | outcome of human phase III trials [3]: failed

Compound: Cc1ccc2oc3c(CC(=O)O)cccc3c(=O)c2c1 [7-methyl-XAA]
activity in human [4]: weak yet human-active

Compound: Cc1cccc2oc3c(CC(=O)O)cccc3c(=O)c12 [8-methyl-XAA]
activity in human [4]: weak yet human-active

Reference: publication PMC4381552 (Cell reports, 2014)
